Assay results from ChEMBL document CHEMBL3352338, “Development and biological evaluation of potent and selective c-KIT(D816V) inhibitors” (J Med Chem, 2014).
The source made the active and inactive calls. The rule behind the calls is not given here.

Tests used:
[1] = target: T1, Mast/stem cell growth factor receptor Kit (Homo sapiens, UniProt P10721); assay: Inhibition of wild type c-KIT (unknown origin)
[2] = target: T1, Mast/stem cell growth factor receptor Kit; conditions: 5 uM
[3] = target: T1, Mast/stem cell growth factor receptor Kit; assay: Inhibition of c-KIT (unknown origin) at 1 uM by KINOMEscanning/auto inhibition assay; values are per cent of control
[4] = target: Hepatocyte growth factor receptor (Homo sapiens) (UniProt P08581); assay: Inhibition of MET (unknown origin) at 1 uM by KINOMEscanning assay relative to control; values are per cent of control
Chain of Hepatocyte growth factor receptor (Homo sapiens) (P08581 whole entry): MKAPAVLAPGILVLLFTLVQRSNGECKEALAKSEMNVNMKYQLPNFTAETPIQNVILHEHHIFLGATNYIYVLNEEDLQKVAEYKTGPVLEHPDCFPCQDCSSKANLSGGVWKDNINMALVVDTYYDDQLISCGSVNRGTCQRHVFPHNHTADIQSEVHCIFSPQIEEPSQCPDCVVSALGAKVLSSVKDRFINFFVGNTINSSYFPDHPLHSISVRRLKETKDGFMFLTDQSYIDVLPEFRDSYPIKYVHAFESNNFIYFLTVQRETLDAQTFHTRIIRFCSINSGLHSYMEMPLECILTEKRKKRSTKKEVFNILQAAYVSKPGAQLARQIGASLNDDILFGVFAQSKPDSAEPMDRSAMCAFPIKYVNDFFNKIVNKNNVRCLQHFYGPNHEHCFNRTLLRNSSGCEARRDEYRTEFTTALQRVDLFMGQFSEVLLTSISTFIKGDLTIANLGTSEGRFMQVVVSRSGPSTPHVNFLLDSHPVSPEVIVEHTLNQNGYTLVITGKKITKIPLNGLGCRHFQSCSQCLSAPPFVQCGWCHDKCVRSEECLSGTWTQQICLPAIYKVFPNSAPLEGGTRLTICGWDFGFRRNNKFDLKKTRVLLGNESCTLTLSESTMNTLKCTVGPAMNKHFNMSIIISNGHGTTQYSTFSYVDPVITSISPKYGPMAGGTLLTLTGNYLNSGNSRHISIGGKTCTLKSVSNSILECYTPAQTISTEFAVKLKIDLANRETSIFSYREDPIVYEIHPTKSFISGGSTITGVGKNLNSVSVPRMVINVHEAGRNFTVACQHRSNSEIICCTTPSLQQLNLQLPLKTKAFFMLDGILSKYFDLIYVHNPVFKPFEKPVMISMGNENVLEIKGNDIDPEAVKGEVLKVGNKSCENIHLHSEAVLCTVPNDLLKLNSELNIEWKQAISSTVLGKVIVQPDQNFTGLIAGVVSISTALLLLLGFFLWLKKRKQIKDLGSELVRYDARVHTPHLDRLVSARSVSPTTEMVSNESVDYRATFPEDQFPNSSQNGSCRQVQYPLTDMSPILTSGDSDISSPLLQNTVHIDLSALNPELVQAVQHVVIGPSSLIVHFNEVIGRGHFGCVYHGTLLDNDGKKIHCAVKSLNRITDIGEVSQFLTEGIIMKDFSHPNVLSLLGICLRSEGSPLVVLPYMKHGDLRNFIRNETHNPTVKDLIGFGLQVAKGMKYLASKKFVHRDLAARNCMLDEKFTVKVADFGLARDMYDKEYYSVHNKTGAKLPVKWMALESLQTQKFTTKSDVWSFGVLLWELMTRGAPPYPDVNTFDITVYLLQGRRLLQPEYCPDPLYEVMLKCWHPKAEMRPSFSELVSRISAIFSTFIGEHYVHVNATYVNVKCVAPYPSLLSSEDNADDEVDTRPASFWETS

[5] = target: Cyclin-dependent kinase 4 (Homo sapiens) (UniProt P11802); assay: Inhibition of CDK4 (unknown origin) at 1 uM by KINOMEscanning assay relative to control; values are per cent of control
Chain of Cyclin-dependent kinase 4 (Homo sapiens) (P11802 whole entry): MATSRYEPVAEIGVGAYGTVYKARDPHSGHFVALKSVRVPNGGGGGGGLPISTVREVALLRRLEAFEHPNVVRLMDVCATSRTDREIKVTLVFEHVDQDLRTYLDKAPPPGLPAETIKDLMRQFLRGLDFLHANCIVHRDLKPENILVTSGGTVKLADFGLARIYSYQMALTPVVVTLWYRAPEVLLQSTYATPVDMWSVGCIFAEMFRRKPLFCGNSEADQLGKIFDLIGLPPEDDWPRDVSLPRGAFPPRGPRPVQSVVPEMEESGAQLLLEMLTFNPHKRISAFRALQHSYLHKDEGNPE

[6] = target: Cyclin-dependent kinase 9 (Homo sapiens) (UniProt P50750); assay: Inhibition of CDK9 (unknown origin) at 1 uM by KINOMEscanning assay relative to control; values are per cent of control
Chain of Cyclin-dependent kinase 9 (Homo sapiens) (P50750 whole entry): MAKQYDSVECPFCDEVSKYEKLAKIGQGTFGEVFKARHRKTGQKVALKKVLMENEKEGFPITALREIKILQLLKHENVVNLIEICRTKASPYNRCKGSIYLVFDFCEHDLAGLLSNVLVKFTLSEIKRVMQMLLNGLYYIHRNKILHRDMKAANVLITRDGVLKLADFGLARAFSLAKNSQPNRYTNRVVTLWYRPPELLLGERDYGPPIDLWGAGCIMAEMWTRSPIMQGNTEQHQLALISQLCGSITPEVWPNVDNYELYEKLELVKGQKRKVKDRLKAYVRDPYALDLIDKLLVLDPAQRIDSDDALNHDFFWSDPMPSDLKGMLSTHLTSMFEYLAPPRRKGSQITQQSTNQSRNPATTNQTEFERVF

[7] = target: Vascular endothelial growth factor receptor 1 (Homo sapiens) (UniProt P17948); assay: Inhibition of FLT1 (unknown origin) at 1 uM by KINOMEscanning assay relative to control; values are per cent of control
Chain of Vascular endothelial growth factor receptor 1 (Homo sapiens) (P17948 whole entry): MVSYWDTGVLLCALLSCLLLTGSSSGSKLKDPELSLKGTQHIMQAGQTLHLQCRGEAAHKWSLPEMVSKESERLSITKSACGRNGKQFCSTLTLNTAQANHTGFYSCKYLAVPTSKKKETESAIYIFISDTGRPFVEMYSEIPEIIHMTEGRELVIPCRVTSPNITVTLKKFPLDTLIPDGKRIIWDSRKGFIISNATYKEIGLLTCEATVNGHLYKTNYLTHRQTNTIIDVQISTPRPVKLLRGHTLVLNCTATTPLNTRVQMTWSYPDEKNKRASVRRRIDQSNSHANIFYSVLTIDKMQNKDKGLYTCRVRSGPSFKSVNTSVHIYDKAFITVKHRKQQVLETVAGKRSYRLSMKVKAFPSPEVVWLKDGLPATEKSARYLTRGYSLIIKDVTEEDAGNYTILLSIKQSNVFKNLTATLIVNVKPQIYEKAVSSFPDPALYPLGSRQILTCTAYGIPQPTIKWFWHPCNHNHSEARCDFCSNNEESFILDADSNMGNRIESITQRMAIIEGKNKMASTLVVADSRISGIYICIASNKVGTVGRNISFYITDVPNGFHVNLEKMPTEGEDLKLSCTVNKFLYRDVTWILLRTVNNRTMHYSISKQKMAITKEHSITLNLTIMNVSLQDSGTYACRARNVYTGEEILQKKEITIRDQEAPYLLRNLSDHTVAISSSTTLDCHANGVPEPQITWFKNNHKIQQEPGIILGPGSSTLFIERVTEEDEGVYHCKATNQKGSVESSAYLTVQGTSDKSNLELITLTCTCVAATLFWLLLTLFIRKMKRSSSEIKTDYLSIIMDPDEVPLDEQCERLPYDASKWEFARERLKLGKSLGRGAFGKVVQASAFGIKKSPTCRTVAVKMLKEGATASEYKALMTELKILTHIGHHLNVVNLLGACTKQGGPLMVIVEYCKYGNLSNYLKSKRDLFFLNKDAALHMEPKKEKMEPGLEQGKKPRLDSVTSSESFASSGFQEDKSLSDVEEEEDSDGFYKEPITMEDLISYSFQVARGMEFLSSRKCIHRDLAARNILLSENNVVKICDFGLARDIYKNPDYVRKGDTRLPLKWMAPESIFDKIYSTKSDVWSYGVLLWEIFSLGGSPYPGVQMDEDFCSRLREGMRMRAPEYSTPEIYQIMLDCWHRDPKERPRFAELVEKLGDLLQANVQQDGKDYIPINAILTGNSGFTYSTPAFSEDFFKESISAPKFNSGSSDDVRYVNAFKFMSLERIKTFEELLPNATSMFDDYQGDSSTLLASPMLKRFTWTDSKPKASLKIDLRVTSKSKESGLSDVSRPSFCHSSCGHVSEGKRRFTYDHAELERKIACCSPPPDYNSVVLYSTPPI

[8] = target: High affinity nerve growth factor receptor (Homo sapiens) (UniProt P04629); assay: Inhibition of TRKA (unknown origin) at 1 uM by KINOMEscanning assay relative to control; values are per cent of control
[9] = target: Aurora kinase B (Homo sapiens) (UniProt Q96GD4); assay: Inhibition of AURKB (unknown origin) at 1 uM by KINOMEscanning assay relative to control; values are per cent of control
Chain of Aurora kinase B (Homo sapiens) (Q96GD4 whole entry): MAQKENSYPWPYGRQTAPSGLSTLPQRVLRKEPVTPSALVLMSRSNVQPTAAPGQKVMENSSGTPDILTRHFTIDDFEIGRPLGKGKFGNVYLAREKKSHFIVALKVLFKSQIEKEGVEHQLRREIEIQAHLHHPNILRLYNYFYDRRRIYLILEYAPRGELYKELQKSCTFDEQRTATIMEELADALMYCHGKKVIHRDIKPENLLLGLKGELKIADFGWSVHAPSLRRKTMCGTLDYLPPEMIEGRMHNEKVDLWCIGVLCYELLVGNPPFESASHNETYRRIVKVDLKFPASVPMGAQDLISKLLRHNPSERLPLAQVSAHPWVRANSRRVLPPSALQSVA

[10] = target: Cyclin-dependent kinase 19 (Homo sapiens) (UniProt Q9BWU1); assay: Inhibition of CDK11 (unknown origin) at 1 uM by KINOMEscanning assay relative to control; values are per cent of control
[11] = target: Fibroblast growth factor receptor 2 (Homo sapiens) (UniProt P21802); assay: Inhibition of FGFR2 (unknown origin) at 1 uM by KINOMEscanning assay relative to control; values are per cent of control
[12] = target: Insulin-like growth factor 1 receptor (Homo sapiens) (UniProt P08069); assay: Inhibition of IGF1R (unknown origin) at 1 uM by KINOMEscanning assay relative to control; values are per cent of control
[13] = target: T1, Mast/stem cell growth factor receptor Kit; assay: Inhibition of c-KIT (unknown origin) at 1 uM by KINOMEscanning assay relative to control; values are per cent of control
[14] = target: Rho-associated protein kinase 1 (Homo sapiens) (UniProt Q13464); assay: Inhibition of ROCK1 (unknown origin) at 1 uM by KINOMEscanning assay relative to control; values are per cent of control
Chain of Rho-associated protein kinase 1 (Homo sapiens) (Q13464 2-1354 limits assumed): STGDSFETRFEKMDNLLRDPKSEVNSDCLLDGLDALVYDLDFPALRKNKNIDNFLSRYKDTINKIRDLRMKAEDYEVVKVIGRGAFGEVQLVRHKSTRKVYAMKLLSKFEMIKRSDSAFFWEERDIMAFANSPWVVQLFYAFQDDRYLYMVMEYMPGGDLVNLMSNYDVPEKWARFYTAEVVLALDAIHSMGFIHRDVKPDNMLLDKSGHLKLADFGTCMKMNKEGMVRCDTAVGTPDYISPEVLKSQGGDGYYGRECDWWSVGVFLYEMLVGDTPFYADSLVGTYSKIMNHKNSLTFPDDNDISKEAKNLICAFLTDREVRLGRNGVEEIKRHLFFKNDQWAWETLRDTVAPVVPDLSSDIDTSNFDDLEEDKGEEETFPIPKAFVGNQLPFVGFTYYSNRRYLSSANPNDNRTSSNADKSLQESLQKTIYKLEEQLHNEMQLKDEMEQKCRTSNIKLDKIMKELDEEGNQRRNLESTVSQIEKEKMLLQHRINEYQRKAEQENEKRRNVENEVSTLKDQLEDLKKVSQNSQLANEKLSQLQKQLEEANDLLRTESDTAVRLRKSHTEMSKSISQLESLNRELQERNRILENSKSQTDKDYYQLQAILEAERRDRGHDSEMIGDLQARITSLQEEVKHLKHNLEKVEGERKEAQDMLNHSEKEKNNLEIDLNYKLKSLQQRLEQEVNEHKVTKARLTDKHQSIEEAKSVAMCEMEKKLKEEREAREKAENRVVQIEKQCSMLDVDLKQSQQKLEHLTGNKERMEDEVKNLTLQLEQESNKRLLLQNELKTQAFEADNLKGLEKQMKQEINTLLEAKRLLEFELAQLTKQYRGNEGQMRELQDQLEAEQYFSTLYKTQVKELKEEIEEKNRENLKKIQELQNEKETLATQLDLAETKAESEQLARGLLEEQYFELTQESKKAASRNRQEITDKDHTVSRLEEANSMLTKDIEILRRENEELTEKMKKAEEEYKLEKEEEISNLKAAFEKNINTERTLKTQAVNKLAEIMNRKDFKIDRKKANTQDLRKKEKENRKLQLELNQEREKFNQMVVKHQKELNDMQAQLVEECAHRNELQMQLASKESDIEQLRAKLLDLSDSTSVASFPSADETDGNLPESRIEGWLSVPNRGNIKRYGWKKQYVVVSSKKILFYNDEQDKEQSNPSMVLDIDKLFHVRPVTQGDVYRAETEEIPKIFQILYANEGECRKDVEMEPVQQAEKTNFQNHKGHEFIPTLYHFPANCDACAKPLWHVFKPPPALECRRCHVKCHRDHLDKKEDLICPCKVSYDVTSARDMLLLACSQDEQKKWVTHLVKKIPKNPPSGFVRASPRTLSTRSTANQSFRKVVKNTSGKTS

[15] = target: Glycogen synthase kinase-3 beta (Homo sapiens) (UniProt P49841); assay: Inhibition of GSK3beta (unknown origin) at 1 uM by KINOMEscanning assay relative to control; values are per cent of control
[16] = target: T2, Inhibitor of nuclear factor kappa-B kinase subunit alpha (Homo sapiens) (UniProt O15111); assay: Inhibition of IKKalpha (unknown origin) at 1 uM by KINOMEscanning assay relative to control; values are per cent of control
T2 sequence (whole entry): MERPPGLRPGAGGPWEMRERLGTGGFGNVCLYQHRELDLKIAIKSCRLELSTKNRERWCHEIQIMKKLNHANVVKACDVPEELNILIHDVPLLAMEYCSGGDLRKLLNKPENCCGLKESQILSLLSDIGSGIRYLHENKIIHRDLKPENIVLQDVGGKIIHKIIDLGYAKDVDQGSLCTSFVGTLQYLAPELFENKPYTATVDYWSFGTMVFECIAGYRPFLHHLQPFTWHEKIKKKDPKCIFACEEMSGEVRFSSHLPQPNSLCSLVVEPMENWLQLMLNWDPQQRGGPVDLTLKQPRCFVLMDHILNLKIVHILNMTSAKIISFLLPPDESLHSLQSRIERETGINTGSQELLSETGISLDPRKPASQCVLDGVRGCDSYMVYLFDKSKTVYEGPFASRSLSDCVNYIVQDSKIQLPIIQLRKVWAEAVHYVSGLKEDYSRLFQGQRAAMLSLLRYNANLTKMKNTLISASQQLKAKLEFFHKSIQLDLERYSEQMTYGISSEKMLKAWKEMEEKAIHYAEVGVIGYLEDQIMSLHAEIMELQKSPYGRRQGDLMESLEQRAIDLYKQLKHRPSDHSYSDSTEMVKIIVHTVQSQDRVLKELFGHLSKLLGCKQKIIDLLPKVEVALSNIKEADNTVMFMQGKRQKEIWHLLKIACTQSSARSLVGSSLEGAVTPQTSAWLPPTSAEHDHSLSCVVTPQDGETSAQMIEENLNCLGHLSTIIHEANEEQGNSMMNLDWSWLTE

[17] = target: 5'-AMP-activated protein kinase catalytic subunit alpha-2 (Homo sapiens) (UniProt P54646); assay: Inhibition of AMPKalpha 2 (unknown origin) at 1 uM by KINOMEscanning assay relative to control; values are per cent of control
[18] = test system: Mast/stem cell growth factor receptor Kit (Homo sapiens), P10721 [D816V]; assay: Inhibition of c-KIT D816V mutant (unknown origin) at 1 uM by KINOMEscanning assay relative to control; values are per cent of control
[19] = target: Phosphatidylinositol 4,5-bisphosphate 3-kinase catalytic subunit alpha isoform (Homo sapiens, UniProt P42336); assay: Inhibition of PI3Kalpha (unknown origin)
[20] = Cell cycle arrest in human HMC-1.2 cells assessed as accumulation at sub-G1 phase after 24 hrs by flow cytometric analysis; assay type: functional, cell-based
Procedure, shortened: (§1)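 HMC-1.2 cells exposed to increasing concentrations for 24 h; cell cycle distribution (SubG1/G1 fraction) measured by flow cytometry.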

[21] = Cell cycle arrest in human HMC-1.2 cells assessed as accumulation at G1 phase after 24 hrs by flow cytometric analysis; assay type: functional, cell-based; procedure, shortened: as §1
[22] = Induction of apoptosis in human HMC-1.2 cells assessed as apoptotic cells at 0.1 uM after 48 hrs by TUNEL staining (reference value: 0.849%); assay type: functional
[23] = Induction of apoptosis in human HMC-1.2 cells assessed as apoptotic cells at 5 uM after 48 hrs by TUNEL staining (reference value: 0.849%); assay type: functional

| SMILES | IC50 [1] [nM] | inhibition [2] | residual activity [3] [%] | residual activity [4] [%] | residual activity [5] [%] | residual activity [6] [%] | residual activity [7] [%] | residual activity [8] [%] | residual activity [9] [%] | residual activity [10] [%] | residual activity [11] [%] | residual activity [12] [%] | residual activity [13] [%] | residual activity [14] [%] | residual activity [15] [%] | residual activity [16] [%] | residual activity [17] [%] | residual activity [18] [%] | further results |
| --- | --- | --- | --- | --- | --- | --- | --- | --- | --- | --- | --- | --- | --- | --- | --- | --- | --- | --- | --- |
| COc1ccc(-c2c[nH]c3ncc(-c4cc(OC)c(OC)c(OC)c4)cc23)cc1OC | 2750 | Active | 42 | 54 | 95 | 100 | 75 | 46 | 92 | 90 | 100 | 91 | 19 | 66 | 64 | 70 | 86 | 0 | – |
| COc1ccc(-c2cnc3[nH]cc(-c4ccc(OC)c(OC)c4)c3c2)cc1N | > 10000 | Active | 65 | 47 | 81 | 100 | 43 | 11 | 85 | 79 | 100 | 79 | 37 | 16 | 87 | 26 | 87 | 0 | – |
| COc1cc(-c2c[nH]c3ncc(-c4cccc(N)c4)cc23)cc(OC)c1OC | – | Active | 53 | 35 | 85 | 83 | 36 | 83 | 31 | 96 | 100 | 100 | 9.8 | 94 | 64 | 46 | 77 | 2.1 | – |
| COc1ccc(-c2cnc3[nH]cc(-c4ccc(OC)c(OC)c4)c3c2)cc1OC | 142 | Active | 48 | 34 | 85 | 100 | 81 | 26 | 82 | 3.8 | 100 | 100 | 0.8 | 33 | 94 | 10 | 81 | 0 | IC50 [19]: > 10 µM; inhibition [20]: Dose-dependent effect; inhibition [21]: Dose-dependent effect; Activity [22]: 0.732%; Activity [23]: 69.9% |
| COc1ccc(-c2c[nH]c3ncc(-c4ccc(C(=O)N5CCOCC5)c(N)c4)cc23)cc1OC | 9140 | – | 76 | 54 | 82 | 100 | 56 | 11 | 44 | 100 | 89 | 96 | 51 | 16 | 63 | 2.2 | 82 | 1.4 | – |
